Experimental data taken from ChEMBL document CHEMBL5058577, “EUbOPEN Chemogenomics Library 2 (Multiplex)” (2022).

Tested on: U2OS
Experiment: Multiplex assay against U2OS
Format: toxicity, cell-based
Conditions: human
Method in brief: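 Cells stained live at seeding with Hoechst33342, BioTracker Green Microtubule Cytoskeleton Dye, MitoTracker Red and Annexin V Alexa Fluor 680 were imaged on a CQ1 microscope at 37°C and 5% CO2 after compound addition. Their classification by CellPathfinder machine-learning gating ran from Hoechst high-intensity objects versus normal cells, to healthy, pyknosed or fragmented nuclei among normal cells, to mitotic or apoptotic among pyknosed cells. Tubulin, mitochondrial-mass and membrane-permeability phenotypes are per cents of healthy-nucleus cells.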

[1] = 12 h, 1 µM, compound concentration 1 uM, replicate 1
[2] = 12 h, 1 µM, compound concentration 1 uM, replicate 2
[3] = 12 h, 10 µM, compound concentration 10 uM, replicate 1
[4] = 12 h, 10 µM, compound concentration 10 uM, replicate 2
[5] = 24 h, 1 µM, compound concentration 1 uM, replicate 1
[6] = 24 h, 1 µM, compound concentration 1 uM, replicate 2
[7] = 24 h, 10 µM, compound concentration 10 uM, replicate 1
[8] = 24 h, 10 µM, compound concentration 10 uM, replicate 2
[9] = 48 h, 1 µM, compound concentration 1 uM, replicate 1
[10] = 48 h, 1 µM, compound concentration 1 uM, replicate 2
[11] = 48 h, 10 µM, compound concentration 10 uM, replicate 1
[12] = 48 h, 10 µM, compound concentration 10 uM, replicate 2

CCCN1CCC[C@@H]2Cc3n[nH]cc3C[C@H]21.Cl [QUINPIROLE HYDROCHLORIDE]
Population Apoptotic (%) [1]: 71%
Population Fragmented Nuclei (%) [1]: 31%
Population Healthy Nuclei (%) [1]: 60%
Population Hoechst High Intensity Objects (%) [1]: 2%
Population Membrane Permeable-Phenotype (%) [1]: 7%
Population Mitochondria Different-Phenotype (%) [1]: 1%
Population Mitotic Cells (%) [1]: 28%
Population Normal (%) [1]: 97%
Population Pyknosed Nuclei (%) [1]: 8%
Population Tubulin-Different-Phenotype (%) [1]: 3%
Total Cell Count [1]: 265
Population Apoptotic (%) [2]: 61%
Population Fragmented Nuclei (%) [2]: 21%
Population Healthy Nuclei (%) [2]: 67%
Population Hoechst High Intensity Objects (%) [2]: 0%
Population Membrane Permeable-Phenotype (%) [2]: 2%
Population Mitotic Cells (%) [2]: 38%
Population Normal (%) [2]: 100%
Population Pyknosed Nuclei (%) [2]: 11%
Population Tubulin-Different-Phenotype (%) [2]: 2%
Total Cell Count [2]: 118
Population Apoptotic (%) [3]: 58%
Population Fragmented Nuclei (%) [3]: 19%
Population Healthy Nuclei (%) [3]: 72%
Population Hoechst High Intensity Objects (%) [3]: 1%
Population Membrane Permeable-Phenotype (%) [3]: 2%
Population Mitochondria Different-Phenotype (%) [3]: 0%
Population Mitotic Cells (%) [3]: 41%
Population Normal (%) [3]: 98%
Population Pyknosed Nuclei (%) [3]: 7%
Population Tubulin-Different-Phenotype (%) [3]: 1%
Total Cell Count [3]: 228
Population Apoptotic (%) [4]: 100%
Population Fragmented Nuclei (%) [4]: 9%
Population Healthy Nuclei (%) [4]: 85%
Population Hoechst High Intensity Objects (%) [4]: 2%
Population Membrane Permeable-Phenotype (%) [4]: 6%
Population Mitochondria Different-Phenotype (%) [4]: 5%
Population Mitotic Cells (%) [4]: 0%
Population Normal (%) [4]: 97%
Population Pyknosed Nuclei (%) [4]: 4%
Population Tubulin-Different-Phenotype (%) [4]: 2%
Total Cell Count [4]: 126
Population Apoptotic (%) [5]: 68%
Population Fragmented Nuclei (%) [5]: 27%
Population Healthy Nuclei (%) [5]: 64%
Population Hoechst High Intensity Objects (%) [5]: 1%
Population Membrane Permeable-Phenotype (%) [5]: 4%
Population Mitochondria Different-Phenotype (%) [5]: 3%
Population Mitotic Cells (%) [5]: 31%
Population Normal (%) [5]: 98%
Population Pyknosed Nuclei (%) [5]: 7%
Population Tubulin-Different-Phenotype (%) [5]: 3%
Total Cell Count [5]: 299
Population Apoptotic (%) [6]: 77%
Population Fragmented Nuclei (%) [6]: 18%
Population Healthy Nuclei (%) [6]: 68%
Population Hoechst High Intensity Objects (%) [6]: 0%
Population Mitochondria Different-Phenotype (%) [6]: 4%
Population Mitotic Cells (%) [6]: 22%
Population Normal (%) [6]: 100%
Population Pyknosed Nuclei (%) [6]: 13%
Population Tubulin-Different-Phenotype (%) [6]: 4%
Total Cell Count [6]: 138
Population Apoptotic (%) [7]: 88%
Population Fragmented Nuclei (%) [7]: 13%
Population Healthy Nuclei (%) [7]: 80%
Population Hoechst High Intensity Objects (%) [7]: 2%
Population Membrane Permeable-Phenotype (%) [7]: 2%
Population Mitochondria Different-Phenotype (%) [7]: 0%
Population Mitotic Cells (%) [7]: 11%
Population Normal (%) [7]: 97%
Population Pyknosed Nuclei (%) [7]: 6%
Population Tubulin-Different-Phenotype (%) [7]: 1%
Total Cell Count [7]: 281
Population Apoptotic (%) [8]: 92%
Population Fragmented Nuclei (%) [8]: 9%
Population Healthy Nuclei (%) [8]: 82%
Population Hoechst High Intensity Objects (%) [8]: 0%
Population Membrane Permeable-Phenotype (%) [8]: 0%
Population Mitochondria Different-Phenotype (%) [8]: 1%
Population Mitotic Cells (%) [8]: 7%
Population Normal (%) [8]: 99%
Population Pyknosed Nuclei (%) [8]: 8%
Population Tubulin-Different-Phenotype (%) [8]: 0%
Total Cell Count [8]: 163
Population Apoptotic (%) [9]: 75%
Population Fragmented Nuclei (%) [9]: 19%
Population Healthy Nuclei (%) [9]: 74%
Population Hoechst High Intensity Objects (%) [9]: 1%
Population Membrane Permeable-Phenotype (%) [9]: 4%
Population Mitochondria Different-Phenotype (%) [9]: 1%
Population Mitotic Cells (%) [9]: 25%
Population Normal (%) [9]: 98%
Population Pyknosed Nuclei (%) [9]: 6%
Population Tubulin-Different-Phenotype (%) [9]: 2%
Total Cell Count [9]: 425
Population Apoptotic (%) [10]: 78%
Population Fragmented Nuclei (%) [10]: 17%
Population Healthy Nuclei (%) [10]: 69%
Population Hoechst High Intensity Objects (%) [10]: 3%
Population Mitochondria Different-Phenotype (%) [10]: 5%
Population Mitotic Cells (%) [10]: 21%
Population Normal (%) [10]: 96%
Population Pyknosed Nuclei (%) [10]: 13%
Total Cell Count [10]: 180
Population Apoptotic (%) [11]: 86%
Population Fragmented Nuclei (%) [11]: 11%
Population Healthy Nuclei (%) [11]: 78%
Population Hoechst High Intensity Objects (%) [11]: 3%
Population Membrane Permeable-Phenotype (%) [11]: 4%
Population Mitochondria Different-Phenotype (%) [11]: 1%
Population Mitotic Cells (%) [11]: 13%
Population Normal (%) [11]: 96%
Population Pyknosed Nuclei (%) [11]: 9%
Population Tubulin-Different-Phenotype (%) [11]: 3%
Total Cell Count [11]: 386
Population Apoptotic (%) [12]: 91%
Population Fragmented Nuclei (%) [12]: 12%
Population Hoechst High Intensity Objects (%) [12]: 1%
Population Membrane Permeable-Phenotype (%) [12]: 6%
Population Mitochondria Different-Phenotype (%) [12]: 4%
Population Mitotic Cells (%) [12]: 8%
Population Normal (%) [12]: 98%
Population Tubulin-Different-Phenotype (%) [12]: 2%
Total Cell Count [12]: 251
